Laboratory results as given in ChEMBL document CHEMBL1135995, “Structure-activity relationships of methoctramine-related polyamines as muscular nicotinic receptor noncompetitive antagonists. 3. Effect of inserting the tetraamine backbone into a macrocyclic structure” (J Med Chem, 2002).

Assays:
[1] = molecular target: Acetylcholine receptor (Torpedo californica) (UniProt P02710+P02712+P02718+P02714); test: Antagonist activity against Nicotinic acetylcholine receptor (nAChR) of isolated Torpedo; format: functional
Procedure, shortened: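 Ethidium fluorescence displacement used nAChR-rich membranes from frozen Torpedo californica electric organ (1 µM receptor) with ethidium 7 µM and carbachol 1 mM in 50 mM NaPi, pH 7.4. Competing ligand was added stepwise, with excitation at 480 nm and emission read at 540-740 nm. Kapp was derived by a logarithmic formula (Herz et al.).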

[2] = Antagonist activity against Nicotinic acetylcholine receptor (nAChR) of isolated Frog rectus Abdominis Muscle; format: functional, tissue-based; conditions: Amphibia
[3] = molecular target: T1, Acetylcholine receptor subunit delta (Torpedo californica) (UniProt P02718); conditions: fish
T1 sequence (whole entry): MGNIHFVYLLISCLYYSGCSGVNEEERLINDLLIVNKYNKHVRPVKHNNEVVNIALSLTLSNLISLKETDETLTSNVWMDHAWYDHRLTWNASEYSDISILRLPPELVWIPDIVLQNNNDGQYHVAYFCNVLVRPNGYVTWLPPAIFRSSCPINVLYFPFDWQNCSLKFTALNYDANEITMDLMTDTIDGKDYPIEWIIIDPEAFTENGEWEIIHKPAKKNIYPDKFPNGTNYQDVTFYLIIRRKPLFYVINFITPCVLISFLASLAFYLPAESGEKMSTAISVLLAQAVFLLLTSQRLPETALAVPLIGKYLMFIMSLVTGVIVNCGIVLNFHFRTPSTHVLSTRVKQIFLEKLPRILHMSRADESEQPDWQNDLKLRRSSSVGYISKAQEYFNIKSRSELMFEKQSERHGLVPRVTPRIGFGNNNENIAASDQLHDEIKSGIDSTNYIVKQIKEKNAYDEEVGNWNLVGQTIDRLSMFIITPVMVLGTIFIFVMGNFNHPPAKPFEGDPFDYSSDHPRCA

[4] = molecular target: Muscarinic acetylcholine receptor M3 (Cavia porcellus) (UniProt Q8VH26); test: Antagonist activity against Muscarinic acetylcholine receptor M3 of isolated Guinea Pig Longitudinal ileum; format: functional, tissue-based
Chain of Muscarinic acetylcholine receptor M3 (Cavia porcellus) (Q8VH26 1-587): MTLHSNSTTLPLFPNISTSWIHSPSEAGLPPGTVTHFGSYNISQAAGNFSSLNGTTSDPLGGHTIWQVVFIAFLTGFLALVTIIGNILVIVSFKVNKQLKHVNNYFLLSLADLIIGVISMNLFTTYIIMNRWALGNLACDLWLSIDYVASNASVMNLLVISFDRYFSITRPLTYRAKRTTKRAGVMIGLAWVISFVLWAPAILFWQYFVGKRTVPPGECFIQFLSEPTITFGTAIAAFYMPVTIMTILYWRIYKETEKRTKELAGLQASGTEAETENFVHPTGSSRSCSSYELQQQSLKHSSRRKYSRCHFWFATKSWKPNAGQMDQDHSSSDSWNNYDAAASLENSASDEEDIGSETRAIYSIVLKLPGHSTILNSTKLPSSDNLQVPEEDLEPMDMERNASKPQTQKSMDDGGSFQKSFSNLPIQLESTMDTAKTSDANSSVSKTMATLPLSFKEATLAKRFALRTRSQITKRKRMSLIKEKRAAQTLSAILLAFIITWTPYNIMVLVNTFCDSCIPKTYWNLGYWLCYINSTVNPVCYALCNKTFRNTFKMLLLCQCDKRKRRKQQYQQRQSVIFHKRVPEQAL
Procedure, shortened: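 Guinea pig terminal ileum longitudinal muscle (2 cm segments) in PSS, with tension recorded isotonically. After ≥30 min equilibration, APE curves (0.01-0.5 µM) were run at 30 min intervals, the second serving as control. A new curve followed 60 min antagonist incubation, with the antagonist at a single 5 µM concentration in triplicate. EC50 was estimated graphically, with untreated parallel tissues as controls.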

[5] = system: Muscarinic acetylcholine receptor M2 (Cavia porcellus); test: Antagonist activity against Muscarinic acetylcholine receptor M2 of isolated Guinea Pig Left artium
[6] = molecular target: Acetylcholinesterase (Homo sapiens, UniProt P22303); test: Inhibitory activity on Acetylcholinesterase (AChE) from human erythrocytes
Chain of Acetylcholinesterase (P22303 whole entry): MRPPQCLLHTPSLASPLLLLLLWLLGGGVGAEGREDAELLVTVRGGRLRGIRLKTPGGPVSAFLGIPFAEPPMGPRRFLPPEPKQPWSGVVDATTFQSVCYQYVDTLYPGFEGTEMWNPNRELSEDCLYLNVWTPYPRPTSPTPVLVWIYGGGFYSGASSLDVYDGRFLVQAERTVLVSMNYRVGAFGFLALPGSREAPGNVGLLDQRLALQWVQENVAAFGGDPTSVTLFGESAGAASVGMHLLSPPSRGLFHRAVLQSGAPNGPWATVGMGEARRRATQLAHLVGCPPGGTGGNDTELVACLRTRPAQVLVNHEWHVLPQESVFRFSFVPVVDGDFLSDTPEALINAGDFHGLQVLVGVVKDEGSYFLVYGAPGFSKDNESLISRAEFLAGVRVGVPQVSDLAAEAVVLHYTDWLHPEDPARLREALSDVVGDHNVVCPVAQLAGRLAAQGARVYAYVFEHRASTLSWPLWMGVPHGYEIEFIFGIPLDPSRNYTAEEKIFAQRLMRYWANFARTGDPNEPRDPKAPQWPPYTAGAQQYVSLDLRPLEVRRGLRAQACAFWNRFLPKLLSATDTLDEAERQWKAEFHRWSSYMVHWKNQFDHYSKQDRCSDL

SMILES | pKapp [1] | IC50 [2] [nM] | pKapp [3] | pKB [4] | pKB [5] | IC50 [6] [nM]
COc1ccccc1CN1CCCCCCN(C)CCCCCCCCN(C)CCCCCCN(Cc2ccccc2OC)Cc2ccc(cc2)Cc2ccc(cc2)C1 | 6.21 | 229 | – | < 5 | < 5 | –
COc1ccccc1CN1CCCCCCCCN(Cc2ccccc2OC)CCCCCCNCc2ccc(cc2)Cc2ccc(cc2)CNCCCCCC1 | 6.26 | 191 | – | < 5 | – | –
COc1ccccc1CN1CCCCCCN(C)CCCCCCCCN(C)CCCCCCN(Cc2ccccc2OC)Cc2ccc(cc2)-c2ccc(cc2)C1 | 6.35 | 447 | – | – | – | –
COc1ccccc1CN1CCCCCCCCN(Cc2ccccc2OC)C(=O)CCCCCNCc2ccc(cc2)CNCCCCCC1=O | 6.47 | 170 | – | < 5 | < 5 | 1410
COc1ccccc1CN(CCCCCCCCN(Cc1ccccc1OC)C(=O)CCCCCN)C(=O)CCCCCN | 6.46 | 158 | – | – | – | 33100
COc1ccccc1CN1CCCCCCCCN(Cc2ccccc2OC)C(=O)CCCCCNCc2ccc(cc2)-c2ccc(cc2)CNCCCCCC1=O | 6.64 | 589 | – | < 5 | < 5 | 3390
COc1ccccc1CN(C)CCCCCC(=O)N(C)CCCCCCCCN(C)C(=O)CCCCCN(C)Cc1ccccc1OC | 4.99 | – | – | 5.55 | 6.39 | –
COc1ccccc1CN1CCCCCC(=O)N(C)CCCCCCCCN(C)C(=O)CCCCCN(Cc2ccccc2OC)Cc2ccc(cc2)-c2ccc(cc2)C1 | 5.1 | 525 | – | – | – | 53700
COc1ccccc1CN1CCCCCCCCN(Cc2ccccc2OC)CCCCCCNCc2ccc(cc2)-c2ccc(cc2)CNCCCCCC1 | – | 1200 | 5.48 | – | – | –

The next lines start with results.

pKapp [1] | IC50 [2] [nM] | pKapp [3] | pKB [4] | SMILES | pKB [5] | IC50 [6] [nM]
6.43 | 3470 | – | – | COc1ccccc1CN1CCCCCCN(C)CCCCCCCCN(C)CCCCCCN(Cc2ccccc2OC)Cc2ccc(cc2)C1 | – | –
– | 324 | 6.01 | – | COc1ccccc1CN1CCCCCCCCN(Cc2ccccc2OC)CCCCCCNCc2ccc(cc2)CNCCCCCC1 | – | –
5.66 | – | – | 5.98 | COc1ccccc1CNCCCCCCNCCCCCCCCCCCCNCCCCCCNCc1ccccc1OC | 7.35 | –
– | 331 | 6.4 | – | COc1ccccc1CN(CCCCCCN)CCCCCCCCN(CCCCCCN)Cc1ccccc1OC | – | –
< 4 | 4270 | – | – | CN1CCCCCCCCN(C)CCCCCCNCc2ccc(cc2)-c2ccc(cc2)CNCCCCCC1 | – | –
6.35 | 501 | – | < 5 | COc1ccccc1CNCCCCCCNCc1ccc(-c2ccc(-c3ccc(CNCCCCCCNCc4ccccc4OC)cc3)cc2)cc1 | < 5 | –
6.21 | 1170 | – | 6.14 | COc1ccccc1CNCCCCCCNCCCCCCCCNCCCCCCNCc1ccccc1OC [METHOCTRAMINE] | – | –
